# Measured values of several laboratories.
# Compare with care: the assays were run in different laboratories.
# Observed: cell growth or viability
Structure (SMILES),cell line,assay,conditions,measurement,value
CN1CCN(C(=O)[C@H](CCCN[C@@H]2C[C@H]2c2ccc(F)cc2)NC(=O)c2ccc(-n3ccnn3)cc2)CC1,NCI-H510A,resazurin,10 days,EC50,10.5 nM
COc1cccc(Oc2ccccc2NC(=O)CNC(=O)c2cccc3ccccc23)c1,NCI/ADR-RES,SRB,48 h,GI50,240 nM
S=C([S][Au-][P+](CCCCCC[P+]([Au-][S]C(=S)n1cccn1)(c1ccccc1)c1ccccc1)(c1ccccc1)c1ccccc1)n1cccn1,NCI/ADR-RES,SRB,,GI50,3990 nM
CC1=C(O)C(=O)C=C2C1=CC=C1[C@@]2(C)CC[C@@]2(C)[C@@H]3C[C@](C)(C(=O)OCCCBr)CC[C@]3(C)CC[C@]12C,MGC-803,MTT,48 h,IC50,400 nM
C=CC(=O)N1CCN(c2nc(=O)n(-c3c(C)ccnc3C(C)C)c3nc(-c4c(O)cccc4F)c(F)cc23)[C@@H](C)C1,GP2d,,5 days,EC50,> 10000 nM
O=C(O)c1ccc(CN2CCC(CN[C@@H]3C[C@H]3c3ccccc3)CC2)cc1,NCI-H510A,resazurin,10 days,EC50,109 nM
C=CC(=O)N1CCN(c2cc(-c3noc([C@@]4(C)CCCc5sc(N)c(C#N)c54)n3)nc(N3CCN(C)C[C@@H]3C)c2)CC1,GP2d,,5 days,EC50,4500 nM
COc1ccc(-c2ccc(-c3ccc(C(=N)N)nc3)s2)cc1Cl,NCI/ADR-RES,SRB,,GI50,2010 nM
Cc1cc(C)n(C(=S)[S][Au][PH](CCCCCC[PH]([Au][S]C(=S)n2nc(C)cc2C)(c2ccccc2)c2ccccc2)(c2ccccc2)c2ccccc2)n1,NCI/ADR-RES,SRB,,GI50,1300 nM
Cn1nnc2c(C(N)=O)ncn2c1=O,HGC-27,,,EC50,176000 nM
COc1ccc(-c2ccc(-c3ccc(C(=N)N)nc3)s2)cc1,NCI/ADR-RES,SRB,,GI50,1940 nM
